According to ChEMBL document CHEMBL4152379, “Discovery of Pyrrolidine Sulfonamides as Selective and Orally Bioavailable Antagonists of Transient Receptor Potential Vanilloid-4 (TRPV4)” (J Med Chem, 2018):
pIC50: −log10 of the molar value.

What was measured:
[1] = biological target: Transient receptor potential cation channel subfamily M member 4 (Homo sapiens, UniProt Q8TD43); assay: Inhibition of TRPM4 (unknown origin)
[2] = biological target: Transient receptor potential cation channel subfamily M member 2 (Homo sapiens, UniProt O94759); assay: Inhibition of TRPM2 (unknown origin)
Chain of Transient receptor potential cation channel subfamily M member 2 (O94759 whole entry): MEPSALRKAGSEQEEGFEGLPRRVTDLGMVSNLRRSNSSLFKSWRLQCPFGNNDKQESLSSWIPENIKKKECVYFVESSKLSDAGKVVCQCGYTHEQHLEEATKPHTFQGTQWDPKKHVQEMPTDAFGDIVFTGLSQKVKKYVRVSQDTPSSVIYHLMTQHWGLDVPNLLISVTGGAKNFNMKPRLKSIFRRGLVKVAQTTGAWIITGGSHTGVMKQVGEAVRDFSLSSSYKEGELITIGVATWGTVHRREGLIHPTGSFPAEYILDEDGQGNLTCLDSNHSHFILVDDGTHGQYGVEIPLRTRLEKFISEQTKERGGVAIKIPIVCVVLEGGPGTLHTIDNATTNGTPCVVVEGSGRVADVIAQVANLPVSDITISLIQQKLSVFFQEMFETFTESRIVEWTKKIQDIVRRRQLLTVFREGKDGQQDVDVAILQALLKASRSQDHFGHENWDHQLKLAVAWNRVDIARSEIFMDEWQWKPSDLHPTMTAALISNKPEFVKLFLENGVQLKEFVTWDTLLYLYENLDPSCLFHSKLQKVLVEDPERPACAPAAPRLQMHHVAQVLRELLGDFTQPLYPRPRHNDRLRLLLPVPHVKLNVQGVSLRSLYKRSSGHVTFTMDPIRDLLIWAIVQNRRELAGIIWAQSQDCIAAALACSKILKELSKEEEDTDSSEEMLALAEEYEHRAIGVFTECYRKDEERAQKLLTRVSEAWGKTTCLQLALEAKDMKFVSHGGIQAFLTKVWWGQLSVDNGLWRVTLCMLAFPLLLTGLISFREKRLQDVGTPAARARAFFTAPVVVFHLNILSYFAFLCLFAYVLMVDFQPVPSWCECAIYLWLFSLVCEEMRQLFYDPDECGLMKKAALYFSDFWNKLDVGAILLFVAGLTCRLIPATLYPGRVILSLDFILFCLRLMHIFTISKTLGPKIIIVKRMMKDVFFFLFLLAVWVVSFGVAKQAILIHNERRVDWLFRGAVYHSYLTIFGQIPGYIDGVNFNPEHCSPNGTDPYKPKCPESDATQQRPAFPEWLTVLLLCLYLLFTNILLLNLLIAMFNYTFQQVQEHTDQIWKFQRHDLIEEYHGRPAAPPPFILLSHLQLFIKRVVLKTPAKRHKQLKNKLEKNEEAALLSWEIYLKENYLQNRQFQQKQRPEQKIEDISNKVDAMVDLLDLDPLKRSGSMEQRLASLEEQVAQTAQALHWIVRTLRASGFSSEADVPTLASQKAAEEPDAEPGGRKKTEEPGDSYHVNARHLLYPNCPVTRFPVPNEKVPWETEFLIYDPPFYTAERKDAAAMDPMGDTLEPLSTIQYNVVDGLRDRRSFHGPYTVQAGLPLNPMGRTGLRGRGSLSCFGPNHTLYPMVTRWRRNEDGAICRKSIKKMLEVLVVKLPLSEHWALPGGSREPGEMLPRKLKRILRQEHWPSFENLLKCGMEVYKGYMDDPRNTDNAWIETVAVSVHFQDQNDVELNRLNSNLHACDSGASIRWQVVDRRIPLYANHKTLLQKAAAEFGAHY

[3] = biological target: Transient receptor potential cation channel subfamily A member 1 (Homo sapiens, UniProt O75762); assay: Inhibition of TRPA1 (unknown origin)
Chain of Transient receptor potential cation channel subfamily A member 1 (O75762 whole entry): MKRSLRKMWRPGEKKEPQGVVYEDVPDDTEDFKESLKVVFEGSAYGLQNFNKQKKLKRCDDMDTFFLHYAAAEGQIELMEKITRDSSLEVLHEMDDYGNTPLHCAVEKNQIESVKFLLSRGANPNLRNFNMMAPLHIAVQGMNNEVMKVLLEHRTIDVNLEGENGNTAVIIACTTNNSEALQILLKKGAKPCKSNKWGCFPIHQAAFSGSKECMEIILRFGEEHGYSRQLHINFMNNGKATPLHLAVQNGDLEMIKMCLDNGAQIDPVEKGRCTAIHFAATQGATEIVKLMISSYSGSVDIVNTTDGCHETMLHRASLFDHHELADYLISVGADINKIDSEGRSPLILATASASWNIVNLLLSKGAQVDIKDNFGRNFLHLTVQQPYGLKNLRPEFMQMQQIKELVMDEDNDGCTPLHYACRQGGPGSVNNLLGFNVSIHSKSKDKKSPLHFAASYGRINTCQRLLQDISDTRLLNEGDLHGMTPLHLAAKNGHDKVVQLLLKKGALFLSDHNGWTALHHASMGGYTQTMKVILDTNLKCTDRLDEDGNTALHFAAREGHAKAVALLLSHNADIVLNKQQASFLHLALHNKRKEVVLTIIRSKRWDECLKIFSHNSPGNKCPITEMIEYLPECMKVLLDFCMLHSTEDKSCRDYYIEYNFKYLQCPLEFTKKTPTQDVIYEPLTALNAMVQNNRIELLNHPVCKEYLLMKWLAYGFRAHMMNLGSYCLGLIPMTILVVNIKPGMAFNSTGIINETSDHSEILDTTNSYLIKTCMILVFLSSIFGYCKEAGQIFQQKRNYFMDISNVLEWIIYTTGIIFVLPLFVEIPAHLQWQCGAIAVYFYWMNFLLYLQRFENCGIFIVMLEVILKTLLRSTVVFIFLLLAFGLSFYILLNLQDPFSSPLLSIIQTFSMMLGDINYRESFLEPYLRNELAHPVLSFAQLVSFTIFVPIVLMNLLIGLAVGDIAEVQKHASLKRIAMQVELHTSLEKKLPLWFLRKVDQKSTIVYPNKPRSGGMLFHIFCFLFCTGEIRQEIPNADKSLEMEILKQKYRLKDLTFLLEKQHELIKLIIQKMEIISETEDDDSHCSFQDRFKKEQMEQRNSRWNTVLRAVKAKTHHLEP

[4] = biological target: Transient receptor potential cation channel subfamily V member 4 (Homo sapiens, UniProt Q9HBA0); assay: Antagonist activity at human TRPV4 expressed in BHK/AC9 or HEK MSR2 cells assessed as inhibition of GSK634775-induced Ca2+ flux pre-incubated for 10 mins before agonist addition by FLIPR assay
Chain of Transient receptor potential cation channel subfamily V member 4 (Q9HBA0 whole entry): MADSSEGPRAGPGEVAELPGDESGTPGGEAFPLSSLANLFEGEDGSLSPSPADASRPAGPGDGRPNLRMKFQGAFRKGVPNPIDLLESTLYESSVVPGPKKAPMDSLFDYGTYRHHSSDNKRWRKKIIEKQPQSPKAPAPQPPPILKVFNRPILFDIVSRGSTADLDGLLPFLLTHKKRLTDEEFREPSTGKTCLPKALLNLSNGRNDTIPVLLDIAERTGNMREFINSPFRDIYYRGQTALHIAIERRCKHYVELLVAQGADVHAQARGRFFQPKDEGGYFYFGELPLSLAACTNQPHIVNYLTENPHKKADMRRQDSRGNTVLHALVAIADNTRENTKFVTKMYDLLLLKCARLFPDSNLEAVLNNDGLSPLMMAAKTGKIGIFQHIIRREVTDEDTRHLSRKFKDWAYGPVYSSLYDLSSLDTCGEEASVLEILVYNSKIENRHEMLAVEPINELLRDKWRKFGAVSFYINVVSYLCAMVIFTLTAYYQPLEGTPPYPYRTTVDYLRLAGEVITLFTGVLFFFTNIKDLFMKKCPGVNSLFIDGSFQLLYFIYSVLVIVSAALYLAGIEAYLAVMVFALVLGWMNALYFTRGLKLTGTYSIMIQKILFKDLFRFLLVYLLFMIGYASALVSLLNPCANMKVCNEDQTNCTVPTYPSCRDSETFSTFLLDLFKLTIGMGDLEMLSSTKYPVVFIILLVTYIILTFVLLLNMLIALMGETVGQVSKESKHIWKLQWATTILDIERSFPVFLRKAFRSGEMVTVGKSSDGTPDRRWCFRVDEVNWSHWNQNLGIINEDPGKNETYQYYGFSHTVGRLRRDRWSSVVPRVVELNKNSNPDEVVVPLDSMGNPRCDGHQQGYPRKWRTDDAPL

[5] = biological target: T1, Short transient receptor potential channel 6 (Homo sapiens, UniProt Q9Y210); assay: Inhibition of TRPC6 (unknown origin)
T1 sequence (Q9Y210 whole entry): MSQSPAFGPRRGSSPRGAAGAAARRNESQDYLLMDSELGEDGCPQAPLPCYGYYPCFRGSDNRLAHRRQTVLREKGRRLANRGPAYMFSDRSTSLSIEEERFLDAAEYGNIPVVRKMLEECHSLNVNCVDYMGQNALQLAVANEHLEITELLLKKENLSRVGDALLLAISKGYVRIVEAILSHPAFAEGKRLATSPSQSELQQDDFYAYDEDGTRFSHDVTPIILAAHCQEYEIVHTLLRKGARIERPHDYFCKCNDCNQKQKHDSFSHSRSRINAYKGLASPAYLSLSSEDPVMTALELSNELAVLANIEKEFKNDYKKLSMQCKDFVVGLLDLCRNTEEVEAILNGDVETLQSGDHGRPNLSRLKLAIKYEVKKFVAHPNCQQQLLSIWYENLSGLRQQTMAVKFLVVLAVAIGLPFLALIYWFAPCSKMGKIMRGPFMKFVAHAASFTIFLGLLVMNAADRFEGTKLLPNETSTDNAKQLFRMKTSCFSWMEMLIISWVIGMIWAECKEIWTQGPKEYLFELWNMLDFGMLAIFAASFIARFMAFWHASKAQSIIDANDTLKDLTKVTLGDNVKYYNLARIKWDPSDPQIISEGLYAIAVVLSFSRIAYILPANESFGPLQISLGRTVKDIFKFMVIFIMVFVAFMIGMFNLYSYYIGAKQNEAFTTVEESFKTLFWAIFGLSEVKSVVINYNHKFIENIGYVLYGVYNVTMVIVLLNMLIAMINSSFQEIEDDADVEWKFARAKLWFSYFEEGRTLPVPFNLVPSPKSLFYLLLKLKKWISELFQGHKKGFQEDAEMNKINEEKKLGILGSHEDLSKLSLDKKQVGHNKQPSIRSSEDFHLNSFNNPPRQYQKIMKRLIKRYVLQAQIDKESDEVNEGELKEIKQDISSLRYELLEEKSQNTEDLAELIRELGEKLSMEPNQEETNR

Rattus norvegicus = species: Rattus norvegicus; assay: Unbound clearance in Sprague-Dawley rat; assay type: ADME, organism-based; details: in vivo
[6] = Oral bioavailability in Sprague-Dawley rat; assay type: ADME, organism-based; details: in vivo
Summary of the method: (§1)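 Male Sprague-Dawley rats with femoral vein, femoral artery and gastric catheters; noncrossover design, 2 rats per route; cassette dosing of up to five compounds. i.v. target 1 mg/kg in 5% DMSO/20% Cavitron (pH 4), infused over 30 min. Oral gastric bolus target 2 mg/kg in 5% DMSO/6% Cavitron (pH 4). Plasma sampled to 24 h and measured by HPLC−MS/MS. Noncompartmental analysis; F from dose-normalized AUC(0−∞) relative to mean i.v. AUC.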

[7] = Clearance in iv dosed Sprague-Dawley rat; assay type: ADME, organism-based; details: in vivo; summary of the method: as §1
[8] = MRT in iv dosed Sprague-Dawley rat; assay type: ADME, organism-based; details: in vivo; summary of the method: as §1
[9] = biological target: T2, Short transient receptor potential channel 4 (Homo sapiens, UniProt Q9UBN4); assay: Inhibition of TRPC4 (unknown origin)
T2 sequence (Q9UBN4 whole entry): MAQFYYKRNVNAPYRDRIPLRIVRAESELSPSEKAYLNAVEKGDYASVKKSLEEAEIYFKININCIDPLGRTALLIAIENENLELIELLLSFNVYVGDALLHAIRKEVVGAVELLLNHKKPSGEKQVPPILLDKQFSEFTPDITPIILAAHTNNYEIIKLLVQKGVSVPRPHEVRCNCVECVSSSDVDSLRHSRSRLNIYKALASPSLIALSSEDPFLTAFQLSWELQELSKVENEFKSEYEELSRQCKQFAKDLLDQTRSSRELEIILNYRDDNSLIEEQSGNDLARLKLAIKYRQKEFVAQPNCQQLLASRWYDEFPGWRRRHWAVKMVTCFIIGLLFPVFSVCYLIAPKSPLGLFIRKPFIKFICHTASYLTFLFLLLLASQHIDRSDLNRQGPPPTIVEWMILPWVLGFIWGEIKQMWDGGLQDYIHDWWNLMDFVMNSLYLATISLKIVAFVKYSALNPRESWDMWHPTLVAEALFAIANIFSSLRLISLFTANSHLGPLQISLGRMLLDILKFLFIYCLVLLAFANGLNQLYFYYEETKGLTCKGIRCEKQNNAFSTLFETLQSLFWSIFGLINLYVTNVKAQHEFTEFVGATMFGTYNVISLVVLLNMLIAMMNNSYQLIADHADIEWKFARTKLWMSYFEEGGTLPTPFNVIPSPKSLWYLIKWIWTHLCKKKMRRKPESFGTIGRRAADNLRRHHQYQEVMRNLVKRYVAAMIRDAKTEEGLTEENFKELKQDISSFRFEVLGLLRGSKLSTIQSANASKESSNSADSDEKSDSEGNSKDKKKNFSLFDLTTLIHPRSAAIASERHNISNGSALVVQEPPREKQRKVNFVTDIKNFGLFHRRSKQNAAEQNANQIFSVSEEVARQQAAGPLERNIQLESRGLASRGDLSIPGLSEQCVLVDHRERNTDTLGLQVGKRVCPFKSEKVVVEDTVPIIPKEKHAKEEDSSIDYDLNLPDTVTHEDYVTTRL

Chain of Transient receptor potential cation channel subfamily M member 4 (Q8TD43 whole entry): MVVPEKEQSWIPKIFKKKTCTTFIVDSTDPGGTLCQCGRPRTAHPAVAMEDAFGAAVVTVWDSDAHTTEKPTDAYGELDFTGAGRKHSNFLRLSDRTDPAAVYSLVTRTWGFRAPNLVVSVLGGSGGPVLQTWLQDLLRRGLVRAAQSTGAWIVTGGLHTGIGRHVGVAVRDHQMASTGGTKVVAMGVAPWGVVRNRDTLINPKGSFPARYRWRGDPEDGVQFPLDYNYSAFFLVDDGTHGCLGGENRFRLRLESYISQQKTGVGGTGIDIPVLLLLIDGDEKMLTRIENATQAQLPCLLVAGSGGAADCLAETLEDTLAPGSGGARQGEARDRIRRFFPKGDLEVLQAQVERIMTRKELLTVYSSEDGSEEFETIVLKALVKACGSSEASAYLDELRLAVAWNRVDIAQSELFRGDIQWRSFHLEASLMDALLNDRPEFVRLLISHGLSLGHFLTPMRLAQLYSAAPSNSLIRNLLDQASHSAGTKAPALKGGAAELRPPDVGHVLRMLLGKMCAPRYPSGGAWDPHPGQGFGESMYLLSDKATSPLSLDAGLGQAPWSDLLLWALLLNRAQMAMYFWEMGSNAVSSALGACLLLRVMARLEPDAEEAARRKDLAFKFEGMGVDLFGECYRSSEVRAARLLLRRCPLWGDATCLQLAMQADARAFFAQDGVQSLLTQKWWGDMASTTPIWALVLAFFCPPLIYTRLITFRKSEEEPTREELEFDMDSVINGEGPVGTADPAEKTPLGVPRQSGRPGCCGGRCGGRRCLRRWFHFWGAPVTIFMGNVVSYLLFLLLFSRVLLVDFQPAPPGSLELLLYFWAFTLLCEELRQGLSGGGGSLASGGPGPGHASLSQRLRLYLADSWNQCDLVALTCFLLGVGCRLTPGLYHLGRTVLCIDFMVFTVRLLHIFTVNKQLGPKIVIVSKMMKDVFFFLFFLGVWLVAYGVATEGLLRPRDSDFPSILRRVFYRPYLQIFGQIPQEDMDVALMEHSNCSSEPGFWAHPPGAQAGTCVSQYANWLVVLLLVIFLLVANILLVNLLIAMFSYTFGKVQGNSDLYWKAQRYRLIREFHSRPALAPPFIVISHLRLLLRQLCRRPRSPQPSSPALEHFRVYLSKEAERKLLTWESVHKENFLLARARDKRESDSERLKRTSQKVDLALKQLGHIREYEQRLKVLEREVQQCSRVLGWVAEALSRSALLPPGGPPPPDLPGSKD

N#Cc1ccc(O[C@H]2CN(S(=O)(=O)c3ccc(Cl)cc3Cl)C[C@@]2(O)CO)cc1F
pIC50 [1]: < 5.00 | pIC50 [2]: < 5.00 | pIC50 [3]: < 5.00 | pIC50 [4]: 8.60 | pIC50 [5]: < 5.00 | CL free (Rattus norvegicus): 966 mL/min/kg | bioavailability [6]: 35% | clearance [7]: 58 mL/min/kg | MRT [8]: 54 min | pIC50 [9]: < 5.00
